Reference: ChEMBL document CHEMBL1152183, “Structure-activity relationships of 3-substituted N-benzhydryl-nortropane analogs as nociceptin receptor ligands for the treatment of cough” (Bioorg Med Chem Lett, 2008)

Experiments:
Nociceptin receptor [1] = molecular target: T1, Nociceptin receptor (Homo sapiens, UniProt P41146); experiment: Displacement of [125I][Tyr14]nociceptin FQ from human cloned nociceptin receptor expressed in CHO cells; format: cell-based
Procedure, shortened: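 Competition binding on CHO cell membranes expressing cloned human nociceptin receptor, radioligand [125I][Tyr14]nociceptin FQ; Ki determined from dose–response curves.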

Mu-type opioid receptor = Mu-type opioid receptor (Homo sapiens, UniProt P35372); experiment: Displacement of [3H]diprenorphine from human mu opioid receptor expressed in CHO cells; format: cell-based
Procedure, shortened: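 CHO cell membranes expressing human opioid receptor; [3H]-diprenorphine as radioligand; Ki determined from dose–response curves.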

Homo sapiens [2] = species: Homo sapiens; experiment: Selectivity for human cloned nociceptin receptor over human mu opioid receptor
Homo sapiens [3] = species: Homo sapiens; experiment: Selectivity for human cloned nociceptin receptor over human delta opioid receptor
Homo sapiens [4] = species: Homo sapiens; experiment: Selectivity for human cloned nociceptin receptor over human kappa opioid receptor
Nociceptin receptor [5] = molecular target: T1, Nociceptin receptor; experiment: Agonist activity at human cloned nociceptin receptor expressed in CHO cells assessed as stimulation of [35S]GTPgammaS binding; format: functional, cell-based
Procedure, shortened: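 Membranes from cells transfected with nociceptin receptor; agonism measured as enhancement of [35S]GTPγS binding in presence of GDP; EC50 derived.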

Cavia porcellus [6] = species: Cavia porcellus; experiment: Antitussive activity in guinea pig assessed as suppression of capsaicin-induced cough after 2 hrs; format: functional
Procedure, shortened: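 Guinea pig capsaicin-induced cough model; oral dosing; cough suppression read 2 h after dosing relative to placebo; ED50 derived.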

Nociceptin receptor [7] = molecular target: T1, Nociceptin receptor; experiment: Agonist activity at human cloned nociceptin receptor expressed in CHO cells assessed as stimulation of [35S]GTPgammaS binding at 10 uM; format: functional, cell-based
Cavia porcellus [8] = experiment: Antitussive activity in guinea pig assessed as suppression of capsaicin-induced cough at 0.3 mg/kg, po; format: functional
Nociceptin receptor [9] = molecular target: T1, Nociceptin receptor; experiment: Agonist activity at human cloned nociceptin receptor expressed in CHO cells assessed as stimulation of [35S]GTPgammaS binding at 5.5 uM; format: functional, cell-based

T1 sequence (P41146 whole entry): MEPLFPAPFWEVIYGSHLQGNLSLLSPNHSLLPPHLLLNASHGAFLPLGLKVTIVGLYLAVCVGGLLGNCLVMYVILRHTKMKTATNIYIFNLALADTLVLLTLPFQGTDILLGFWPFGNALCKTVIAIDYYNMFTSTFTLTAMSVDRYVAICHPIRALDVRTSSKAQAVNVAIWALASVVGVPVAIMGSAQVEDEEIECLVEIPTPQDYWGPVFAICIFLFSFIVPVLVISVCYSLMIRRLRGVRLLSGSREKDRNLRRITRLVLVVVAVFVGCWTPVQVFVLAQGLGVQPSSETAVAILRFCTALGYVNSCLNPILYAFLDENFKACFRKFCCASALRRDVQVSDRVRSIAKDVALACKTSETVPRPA
Mu-type opioid receptor, sequence (P35372 whole entry): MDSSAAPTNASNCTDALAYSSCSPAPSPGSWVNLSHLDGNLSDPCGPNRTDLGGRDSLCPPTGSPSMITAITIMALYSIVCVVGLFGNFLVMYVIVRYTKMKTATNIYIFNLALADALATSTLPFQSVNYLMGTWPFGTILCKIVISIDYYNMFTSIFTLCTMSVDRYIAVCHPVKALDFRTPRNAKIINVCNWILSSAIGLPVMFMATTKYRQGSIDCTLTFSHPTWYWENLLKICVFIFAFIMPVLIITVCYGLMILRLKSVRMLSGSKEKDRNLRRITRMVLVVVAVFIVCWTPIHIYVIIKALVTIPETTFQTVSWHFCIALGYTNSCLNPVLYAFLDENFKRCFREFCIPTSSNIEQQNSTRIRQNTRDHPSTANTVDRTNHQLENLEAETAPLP

Compound: CC(=O)NC[C@@]1(C2CCCCN2)C[C@H]2CC[C@@H](C1)N2C(c1ccccc1Cl)c1ccccc1Cl (stereo not given in full)
- Ki (Nociceptin receptor [1]): 27 nM

Compound: CCNC[C@]1(Cc2ccccc2)C[C@H]2CC[C@@H](C1)N2C(c1ccccc1Cl)c1ccccc1Cl
- Ki (Nociceptin receptor [1]): 39 nM

Compound: CC(=O)NC[C@@]1(c2ccc(F)cc2)C[C@H]2CC[C@@H](C1)N2C(c1ccccc1Cl)c1ccccc1Cl
- Ki (Nociceptin receptor [1]): 31 nM
- Ki (Mu-type opioid receptor): 2110 nM
- fold change (FC) (Homo sapiens [2]): 68

Compound: Cc1cccnc1[C@]1(CN)C[C@H]2CC[C@@H](C1)N2C(c1ccccc1Cl)c1ccccc1Cl
- Ki (Nociceptin receptor [1]): 50 nM

Compound: Clc1ccccc1C(c1ccccc1Cl)N1[C@@H]2CC[C@H]1C[C@@](Cc1ccccc1)(CN1CCCC1)C2
- Ki (Nociceptin receptor [1]): 116 nM

Compound: COc1cccc([C@]2(CNC(C)=O)C[C@H]3CC[C@@H](C2)N3C(c2ccccc2Cl)c2ccccc2Cl)n1
- Ki (Nociceptin receptor [1]): 4 nM
- Ki (Mu-type opioid receptor): 251 nM

Compound: CN(C)C[C@@]1(Cc2ccccc2)C[C@H]2CC[C@@H](C1)N2C(c1ccccc1Cl)c1ccccc1Cl
- Ki (Nociceptin receptor [1]): 55 nM

Compound: NC[C@@]1(Cc2ccccc2)C[C@H]2CC[C@@H](C1)N2C(c1ccccc1Cl)c1ccccc1Cl
- Ki (Nociceptin receptor [1]): 11 nM
- fold change (FC) (Homo sapiens [3]): 300
- Ki (Mu-type opioid receptor): 1340 nM
- fold change (FC) (Homo sapiens [2]): 121
- fold change (FC) (Homo sapiens [4]): 33

Compound: CC(=O)NC[C@@]1(c2cccnc2)C[C@H]2CC[C@@H](C1)N2C(c1ccccc1Cl)c1ccccc1Cl
- Ki (Nociceptin receptor [1]): 35 nM

Compound: COC(=O)NC[C@@]1(c2ccccc2)C[C@H]2CC[C@@H](C1)N2C(c1ccccc1Cl)c1ccccc1Cl
- Ki (Nociceptin receptor [1]): 20 nM
- Ki (Mu-type opioid receptor): 905 nM

Compound: CN(C)C[C@@]1(c2cccc(F)n2)C[C@H]2CC[C@@H](C1)N2C(c1ccccc1Cl)c1ccccc1Cl
- Ki (Nociceptin receptor [1]): 104 nM
- Ki (Mu-type opioid receptor): 3980 nM

Compound: Fc1ccc(C[C@]2(CN3CCCC3)C[C@H]3CC[C@@H](C2)N3C(c2ccccc2Cl)c2ccccc2Cl)cc1
- Ki (Nociceptin receptor [1]): 58 nM

Compound: NC[C@@]1(c2ncccc2CN2CCCCC2)C[C@H]2CC[C@@H](C1)N2C(c1ccccc1Cl)c1ccccc1Cl
- Ki (Nociceptin receptor [1]): 245 nM

Compound: CC(=O)NC[C@@]1(c2cccc(F)n2)C[C@H]2CC[C@@H](C1)N2C(c1ccccc1Cl)c1ccccc1Cl
- Ki (Nociceptin receptor [1]): 24 nM
- Ki (Mu-type opioid receptor): 1280 nM

Compound: COc1ccc([C@]2(CNC(C)=O)C[C@H]3CC[C@@H](C2)N3C(c2ccccc2Cl)c2ccccc2Cl)nc1
- Ki (Nociceptin receptor [1]): 62 nM
- Ki (Mu-type opioid receptor): 3450 nM

Compound: CCNC[C@@]1(c2ccccn2)C[C@H]2CC[C@@H](C1)N2C(c1ccccc1Cl)c1ccccc1Cl
- Ki (Nociceptin receptor [1]): 6 nM
- Ki (Mu-type opioid receptor): 743 nM
- fold change (FC) (Homo sapiens [2]): 75

Compound: CC(=O)NC[C@@]1(c2ccccn2)C[C@H]2CC[C@@H](C1)N2C(c1ccccc1Cl)c1ccccc1Cl
- Ki (Nociceptin receptor [1]): 5 nM
- Ki (Mu-type opioid receptor): 374 nM
- fold change (FC) (Homo sapiens [2]): 75

Compound: CN(C)C[C@@]1(c2ccccn2)C[C@H]2CC[C@@H](C1)N2C(c1ccccc1Cl)c1ccccc1Cl
- Ki (Nociceptin receptor [1]): 7 nM
- Ki (Mu-type opioid receptor): 785 nM
- fold change (FC) (Homo sapiens [2]): 75
- EC50 (Nociceptin receptor [5]): 156 nM

Compound: COc1ccc([C@]2(CNC(C)=O)C[C@H]3CC[C@@H](C2)N3C(c2ccccc2Cl)c2ccccc2Cl)cc1
- Ki (Nociceptin receptor [1]): 118 nM
- Ki (Mu-type opioid receptor): 2410 nM

Compound: Clc1ccccc1C(c1ccccc1Cl)N1[C@@H]2CC[C@H]1C[C@](CN1CCCC1)(c1ccccc1)C2
- Ki (Nociceptin receptor [1]): 70 nM
- Ki (Mu-type opioid receptor): 4170 nM

Compound: CC(=O)NC[C@@]1(c2ncccc2CN2CCCCC2)C[C@H]2CC[C@@H](C1)N2C(c1ccccc1Cl)c1ccccc1Cl
- Ki (Nociceptin receptor [1]): 670 nM
- Ki (Mu-type opioid receptor): 758 nM

Compound: CC(=O)NC[C@@]1(c2ccccc2)C[C@H]2CC[C@@H](C1)N2C(c1ccccc1Cl)c1ccccc1Cl
- Ki (Nociceptin receptor [1]): 20 nM
- ED50 (Cavia porcellus [6]): 0.19 mg/kg
- fold change (FC) (Homo sapiens [3]): 300
- Ki (Mu-type opioid receptor): 777 nM
- EC50 (Nociceptin receptor [5]): 269 nM
- fold change (FC) (Homo sapiens [4]): 32
- Activity (Nociceptin receptor [7]): 122%

Compound: CC(=O)NC[C@@]1(c2ccc(Br)cn2)C[C@H]2CC[C@@H](C1)N2C(c1ccccc1Cl)c1ccccc1Cl
- Ki (Nociceptin receptor [1]): 27 nM
- Ki (Mu-type opioid receptor): 752 nM

Compound: CC(=O)NC[C@@]1(c2ccc(N3CCCCC3)cn2)C[C@H]2CC[C@@H](C1)N2C(c1ccccc1Cl)c1ccccc1Cl
- Ki (Nociceptin receptor [1]): 99 nM

Compound: NC[C@@]1(c2ccccn2)C[C@H]2CC[C@@H](C1)N2C(c1ccccc1Cl)c1ccccc1Cl
- Ki (Nociceptin receptor [1]): 7 nM
- fold change (FC) (Homo sapiens [3]): 300
- Ki (Mu-type opioid receptor): 617 nM
- fold change (FC) (Homo sapiens [2]): 75
- fold change (FC) (Homo sapiens [4]): 35

Compound: Clc1ccccc1C(c1ccccc1Cl)N1[C@@H]2CC[C@H]1C[C@@]1(CNc3ccccc31)C2
- Ki (Nociceptin receptor [1]): 50 nM
- Ki (Mu-type opioid receptor): 1200 nM

Compound: CCNC[C@@]1(c2cccc(OC)n2)C[C@H]2CC[C@@H](C1)N2C(c1ccccc1Cl)c1ccccc1Cl
- Ki (Nociceptin receptor [1]): 20 nM
- Ki (Mu-type opioid receptor): 442 nM

Compound: CC(=O)NC[C@@]1(Cc2ccc(F)cc2)C[C@H]2CC[C@@H](C1)N2C(c1ccccc1Cl)c1ccccc1Cl
- Ki (Nociceptin receptor [1]): 15 nM
- Ki (Mu-type opioid receptor): 782 nM
- EC50 (Nociceptin receptor [5]): 129 nM
- Activity (Cavia porcellus [8]): 23%
- Activity (Nociceptin receptor [7]): 124%

Compound: NC[C@@]1(c2cccnc2)C[C@H]2CC[C@@H](C1)N2C(c1ccccc1Cl)c1ccccc1Cl
- Ki (Nociceptin receptor [1]): 82 nM

Compound: Fc1ccc2c(c1)[C@]1(CN2)C[C@H]2CC[C@@H](C1)N2C(c1ccccc1Cl)c1ccccc1Cl
- Ki (Nociceptin receptor [1]): 39 nM
- Ki (Mu-type opioid receptor): 1710 nM

Compound: CC(=O)N(C)C[C@@]1(c2ccccc2)C[C@H]2CC[C@@H](C1)N2C(c1ccccc1Cl)c1ccccc1Cl
- Ki (Nociceptin receptor [1]): 210 nM
- Ki (Mu-type opioid receptor): 2620 nM
- fold change (FC) (Homo sapiens [2]): 13

Compound: COc1cccc([C@]2(CN)C[C@H]3CC[C@@H](C2)N3C(c2ccccc2Cl)c2ccccc2Cl)n1
- Ki (Nociceptin receptor [1]): 11 nM
- fold change (FC) (Homo sapiens [3]): 300
- Ki (Mu-type opioid receptor): 123 nM
- fold change (FC) (Homo sapiens [4]): 36

Compound: NC[C@@]1(c2ccccc2)C[C@H]2CC[C@@H](C1)N2C(c1ccccc1Cl)c1ccccc1Cl
- Ki (Nociceptin receptor [1]): 6 nM
- fold change (FC) (Homo sapiens [3]): 300
- Ki (Mu-type opioid receptor): 674 nM
- fold change (FC) (Homo sapiens [2]): 112
- fold change (FC) (Homo sapiens [4]): 30

Compound: CN(C)C[C@@]1(c2ccccc2)C[C@H]2CC[C@@H](C1)N2C(c1ccccc1Cl)c1ccccc1Cl
- Ki (Nociceptin receptor [1]): 17 nM
- Activity (Nociceptin receptor [9]): 104%
- fold change (FC) (Homo sapiens [3]): 300
- Ki (Mu-type opioid receptor): 1490 nM
- EC50 (Nociceptin receptor [5]): 483 nM
- Activity (Cavia porcellus [8]): 36%
- fold change (FC) (Homo sapiens [4]): 31

Compound: CC(=O)NC[C@@]1(Cc2ccccc2)C[C@H]2CC[C@@H](C1)N2C(c1ccccc1Cl)c1ccccc1Cl
- Ki (Nociceptin receptor [1]): 12 nM
- fold change (FC) (Homo sapiens [3]): 300
- Ki (Mu-type opioid receptor): 458 nM
- fold change (FC) (Homo sapiens [4]): 34

Compound: CC(=O)NC[C@@]1(c2ncccc2C)C[C@H]2CC[C@@H](C1)N2C(c1ccccc1Cl)c1ccccc1Cl
- Ki (Nociceptin receptor [1]): 173 nM

Compound: NC[C@@]1(C2CCCCN2)C[C@H]2CC[C@@H](C1)N2C(c1ccccc1Cl)c1ccccc1Cl (stereo not given in full)
- Ki (Nociceptin receptor [1]): 17 nM

Compound: O=C1CCCN1C[C@@]1(Cc2ccccc2)C[C@H]2CC[C@@H](C1)N2C(c1ccccc1Cl)c1ccccc1Cl
- Ki (Nociceptin receptor [1]): 336 nM

Compound: NC[C@@]1(Cc2ccc(F)cc2)C[C@H]2CC[C@@H](C1)N2C(c1ccccc1Cl)c1ccccc1Cl
- Ki (Nociceptin receptor [1]): 34 nM
- Activity (Nociceptin receptor [9]): 87%
- Ki (Mu-type opioid receptor): 1410 nM
- EC50 (Nociceptin receptor [5]): 124 nM

Compound: CNC[C@@]1(c2ccccc2)C[C@H]2CC[C@@H](C1)N2C(c1ccccc1Cl)c1ccccc1Cl
- Ki (Nociceptin receptor [1]): 10 nM
- Ki (Mu-type opioid receptor): 566 nM

Compound: NC[C@@]1(c2cccc(F)n2)C[C@H]2CC[C@@H](C1)N2C(c1ccccc1Cl)c1ccccc1Cl
- Ki (Nociceptin receptor [1]): 29 nM

Compound: O=C1CCCN1C[C@@]1(c2ccccc2)C[C@H]2CC[C@@H](C1)N2C(c1ccccc1Cl)c1ccccc1Cl
- Ki (Nociceptin receptor [1]): 68 nM

Compound: Cc1ccc2c(c1)[C@]1(CN2)C[C@H]2CC[C@@H](C1)N2C(c1ccccc1Cl)c1ccccc1Cl
- Ki (Nociceptin receptor [1]): 74 nM
- Ki (Mu-type opioid receptor): 998 nM
